Source: article PMC6129982 (Nature, 2018)
Where a chain is given by its changes, count along the chain named.

T1: Orco (Apocrypta bakeri, UniProt B0FAQ4)
T1 sequence (B0FAQ4 2-474): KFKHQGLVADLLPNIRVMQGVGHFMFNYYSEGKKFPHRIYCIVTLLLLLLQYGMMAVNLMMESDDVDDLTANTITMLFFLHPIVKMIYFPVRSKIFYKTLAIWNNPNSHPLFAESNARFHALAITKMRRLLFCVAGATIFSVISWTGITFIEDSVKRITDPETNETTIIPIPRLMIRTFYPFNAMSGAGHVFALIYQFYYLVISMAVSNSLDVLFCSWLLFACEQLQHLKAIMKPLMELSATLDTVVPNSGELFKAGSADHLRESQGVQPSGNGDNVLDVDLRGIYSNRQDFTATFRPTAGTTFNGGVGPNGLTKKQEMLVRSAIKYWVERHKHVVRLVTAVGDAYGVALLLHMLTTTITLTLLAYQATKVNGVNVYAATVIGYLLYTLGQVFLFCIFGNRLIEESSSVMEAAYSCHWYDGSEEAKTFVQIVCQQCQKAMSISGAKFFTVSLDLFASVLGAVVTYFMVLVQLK

T2: Orco T465A (Apocrypta bakeri, UniProt B0FAQ4, T465A)
T2 sequence (B0FAQ4 1-474 T465A): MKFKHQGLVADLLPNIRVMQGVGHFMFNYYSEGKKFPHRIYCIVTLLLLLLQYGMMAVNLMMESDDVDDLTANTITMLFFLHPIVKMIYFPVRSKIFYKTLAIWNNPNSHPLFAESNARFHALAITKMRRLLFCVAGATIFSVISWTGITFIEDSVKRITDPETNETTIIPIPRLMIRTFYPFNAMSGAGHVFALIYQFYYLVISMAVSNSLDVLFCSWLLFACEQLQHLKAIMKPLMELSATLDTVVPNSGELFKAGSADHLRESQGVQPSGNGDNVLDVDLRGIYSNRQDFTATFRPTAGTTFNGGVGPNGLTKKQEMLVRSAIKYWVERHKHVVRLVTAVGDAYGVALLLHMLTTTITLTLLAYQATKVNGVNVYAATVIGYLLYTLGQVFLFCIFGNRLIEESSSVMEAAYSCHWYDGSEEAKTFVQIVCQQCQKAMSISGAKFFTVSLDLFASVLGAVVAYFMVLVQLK

T3: Orco-Fab complex (Apocrypta bakeri, UniProt B0FAQ4)
T3 sequence (B0FAQ4 2-474): T1 sequence (B0FAQ4 2-474)

T4: Orco V469A (Apocrypta bakeri, UniProt B0FAQ4, V469A)
T4 sequence (B0FAQ4 1-474 V469A): T2 sequence (B0FAQ4 1-474 T465A) with A465T, V469A

T5: Orco S458A (Apocrypta bakeri, UniProt B0FAQ4, S458A)
T5 sequence (B0FAQ4 1-474 S458A): T2 sequence (B0FAQ4 1-474 T465A) with S458A, A465T

T6: Orco L473A (Apocrypta bakeri, UniProt B0FAQ4, L473A)
T6 sequence (B0FAQ4 1-474 L473A): T2 sequence (B0FAQ4 1-474 T465A) with A465T, L473A

B1: Apocrypta bakeri Orco, purified (residues Lys2-Lys474, Strep-GFP tag cleaved) (receptor, UniProt B0FAQ4 2-474, looked up)
chain: T1 sequence (B0FAQ4 2-474)

Tests used:
Orco [1] = molecular target: T1, Orco; test: Whole-cell voltage-clamp VUAA1 dose-response, HEK293 cell expressing Orco; format: cell-based
Summary of the method: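 Whole-cell recording used Flp-In T-Rex 293 cells stably expressing GFP-tagged wild-type Orco, held at −80 mV. Bath: 135 mM NaCl, 5 mM KCl, 2 mM CaCl2, 2 mM MgCl2, 10 mM glucose, HEPES pH 7.3. Pipette: 150 mM KCl, 10 mM NaCl, 1 mM EDTA, HEPES pH 7.45. VUAA1 was diluted in bath solution and locally perfused. Current was normalised to the current at the highest concentration and Hill-fitted; four cells, mean ± s.d. Outside-out patches were held at −140 mV.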

Orco T465A = molecular target: T2, Orco T465A; test: Cell-based GCaMP assay, mutant Orco homomer; set-up: species or system A. bakeri; details: mutation of Thr465 to alanine
Summary of the method: (§1)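 Orco alone (A. bakeri wild-type or point mutant, or An. gambiae) was transfected with GCaMP6s into HEK293 cells by lipofectamine. After 4 h plus 24 h, cells were read in HEPES-buffered HBSS pH 7.4 with 5 mM CaCl2. VUAA1 was added after 34 s at seven concentrations plus zero, four wells each. GCaMP fluorescence (480/527 nm, 37 °C) was followed for 2 min. A Hill equation fitted to ΔF/Fo gave EC50 and n over N independent replicates.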

Orco-Fab complex = molecular target: T3, Orco-Fab complex; test: Isothermal titration calorimetry; format: binding
Summary of the method: (§2)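 A. bakeri Orco was expressed from baculovirus in HEK293S GnTi− cells, StrepTactin-purified and tag-cleaved in HBS/0.05% digitonin. It was used alone or complexed with Fab (1.5-fold molar excess) at ~10 μM monomer. VUAA1 (0.5 mM in the same buffer, 0.5% DMSO matched) was injected at 25 °C: 0.4 μL, then 19 × 2 μL, 150 s apart. A single-site fit (n fixed at 1, first injection excluded) gave Kd, ΔH and ΔQdil; three independent purifications.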

Orco V469A = molecular target: T4, Orco V469A; test: Cell-based GCaMP assay, mutant Orco homomer; set-up: species or system A. bakeri; details: mutation of Val469 to alanine
Summary of the method: as §1

Orco S458A = molecular target: T5, Orco S458A; test: Cell-based GCaMP assay, mutant Orco homomer; set-up: species or system A. bakeri; details: mutation of Ser458 to alanine
Summary of the method: as §1

Orco [2] = molecular target: T1, Orco; test: Isothermal titration calorimetry; format: binding
Summary of the method: as §2

Orco L473A = molecular target: T6, Orco L473A; test: Cell-based GCaMP assay, mutant Orco homomer; set-up: species or system A. bakeri; details: mutation of Leu473 to alanine
Summary of the method: as §1

cryo-EM structure = molecular target: the molecule itself; test: cryo-EM structure
[3] = ITC 25 °C, fitted parameter, mean ± s.d.
[4] = ITC 25 °C, single-site model, mean ± s.d.

Molecule | EC50 (Orco [1]) | channel activation (Orco [1]; Orco expressed independently, whole-cell and outside-out patch recording) | Hill coefficient n (Orco [1]; whole-cell current, Hill fit, four independent cells, mean ± s.d.) | VUAA1 responses in Orco homomers versus wild-type (Orco T465A) | Kd (Orco-Fab complex) | binding affinity of Orco-Fab complex for VUAA1 versus Orco (Orco-Fab complex; ITC) | heat associated with sample dilution (ΔQdil) (Orco-Fab complex; [3]) | enthalpy of binding (ΔH) (Orco-Fab complex; [4]) | enhancement of apparent sensitivity of Orco homomers versus wild-type (Orco V469A) | VUAA1 responses in Orco homomers versus wild-type (Orco S458A) | Kd (Orco [2]) | heat associated with sample dilution (ΔQdil) (Orco [2]; [3]) | enthalpy of binding (ΔH) (Orco [2]; [4]) | enhancement of apparent sensitivity of Orco homomers versus wild-type (Orco L473A) | stoichiometry N (cryo-EM structure)
CCc1ccc(NC(=O)CSc2nnc(-c3cccnc3)n2CC)cc1 [VUAA1] | 64 ± 7 µM | activated | 3.5 ± 0.5 | strongly attenuated | 18 ± 2 µM | retained its binding affinity | -1.0 ± 0.2 kcal/mol | -9.7 ± 0.4 kcal/mol | 10 fold | strongly attenuated | 13 ± 1 µM | -1.0 ± 0.1 kcal/mol | -8.3 ± 0.6 kcal/mol | 10 fold | –
B1 | – | – | – | – | – | – | – | – | – | – | – | – | – | – | 4
